Results as given in ChEMBL document CHEMBL1275336, “Identification of a novel pyrrole derivative endowed with antimycobacterial activity and protection index comparable to that of the current antitubercular drugs streptomycin and rifampin” (Bioorg Med Chem, 2010).
≈ marks a conversion by molar mass, not a printed value.

Columns and labels:
[1] = test system: Mycobacterium tuberculosis; experiment: Antimycobacterial activity against isoniazid-resistant Mycobacterium tuberculosis after 3 to 28 days by twofold dilution method; type: functional
Method in brief: (§1)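 Twofold agar dilution in Middlebrook 7H11 with 10% OADC; plates held at 37 °C for 3 or 28 days. MIC is the lowest concentration giving complete inhibition of visible mycobacterial growth. Rifampin, streptomycin and BM521 served as references.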

[2] = test system: Mycobacterium tuberculosis; experiment: Antimycobacterial activity against rifampin-resistant Mycobacterium tuberculosis after 3 to 28 days by twofold dilution method; type: functional; method in brief: as §1

## CO[C@H]1/C=C/O[C@@]2(C)Oc3c(C)c(O)c4c(O)c(c(/C=N/N5CCN(C)CC5)c(O)c4c3C2=O)NC(=O)/C(C)=C\C=C\[C@H](C)[C@H](O)[C@@H](C)[C@@H](O)[C@@H](C)[C@H](OC(C)=O)[C@@H]1C [RIFAMPIN]
[1]
  MIC: 0.8 µg/mL (≈ 0.972 µM)
[2]
  MIC: > 64 µg/mL

## Cc1ccc(-c2cc(CN3CCSCC3)c(C)n2-c2ccc(F)cc2)cc1
[1]
  MIC: 32 µg/mL (≈ 84.1 µM)
[2]
  MIC: 0.5 µg/mL (≈ 1.31 µM)

## CSc1ccc(-c2cc(CN3CCSCC3)c(C)n2-c2ccc(F)cc2)cc1
[1]
  MIC: > 16 µg/mL
[2]
  MIC: 0.25 µg/mL (≈ 0.606 µM)

## CN[C@@H]1[C@H](O[C@H]2[C@H](O[C@H]3[C@H](O)[C@@H](O)[C@H](N=C(N)N)[C@@H](O)[C@@H]3N=C(N)N)O[C@@H](C)[C@]2(O)C=O)O[C@@H](CO)[C@H](O)[C@H]1O [STREPTOMYCIN]
[1]
  MIC: 0.5 µg/mL (≈ 0.86 µM)
[2]
  MIC: 0.5 µg/mL (≈ 0.86 µM)
